In paper PMC9933479 (ACS Omega, 2023):
Entries after “also recorded” stand apart in the source; their conditions may differ. Where two headings read alike, the source gives them in different places.

Legend:
A549 (lung carcinoma) = assay: MTT assay, cytotoxicity/growth inhibition; format: cell-based, human; settings: for IC50 / inhibition at 20 µM: Homo sapiens; for IC50: A549; for inhibition at 20 µM: A549, 48 h
Outline: (§1)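 Cells were grown in RPMI (A549, HCT-116, PC-3) or DMEM (MCF-7) with 10% FBS at 37 °C and 5% CO2. Seeding per well was […] and PC-3 8 × 10^4 cells. […] MTT 250 μg/mL, 4 h; DMSO; A570; triplicate; mean ± SE.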

HOP62 = assay: In vitro cytotoxicity, expanded lung cancer panel; format: cell-based; settings: Homo sapiens, HOP-62
[1] = tested on: HCT-116 (colon carcinoma); assay: MTT assay, cytotoxicity/growth inhibition; format: cell-based; settings: Homo sapiens; for IC50: HCT-116; for inhibition at 20 µM: HCT-116, 48 h, read-out: Cytotoxic Activity (% Growth Inhibition)
Outline: as §1

HOP92 = assay: In vitro cytotoxicity, expanded lung cancer panel; format: cell-based; settings: Homo sapiens, HOP-92
MCF-7 (breast carcinoma) = assay: MTT assay, cytotoxicity/growth inhibition; format: cell-based; settings: Homo sapiens; for IC50: MCF7; for inhibition at 20 µM: MCF7, 48 h, read-out: Cytotoxic Activity (% Growth Inhibition)
Outline: as §1

[2] = tested on: PC-3 (prostate carcinoma); assay: MTT assay, cytotoxicity/growth inhibition; format: cell-based; settings: Homo sapiens; for inhibition at 20 µM: 48 h, read-out: Cytotoxic Activity (% Growth Inhibition)
Outline: as §1

[3] = tested on: normal human embryonic kidney cells (HEK293); assay: Selectivity index versus normal cell line; format: cell-based
A549 cells [4] = assay: Intracellular ROS, DCFDA/DCFHDA staining; format: cell-based, human; settings: A549, DCFDA dye, 48 h
Outline: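 Seeded A549 cells (3 × 10^4 per well) adhered 24 h at 37 °C, then received test compound at 1, 3.5 or 5 μM for 48 h. Cells were loaded with 10 μM DCFHDA for 30 min at 37 °C and moved to PBS. Intracellular ROS was imaged by fluorescence microscopy. H2O2 (0.05%) was the positive control.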

A549 cells [5] = assay: DAPI staining, nuclear morphology / apoptosis; format: cell-based, human; settings: A549, 1, 3.5 and 5 μM, 48 h
Outline: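 A549 cells (3 × 10^4 per well) were grown 48 h, then exposed to test compound at 1, 3.5 and 5 μM for 48 h. Cells were washed in PBS, fixed in ice-cold 4% paraformaldehyde for 20 min and permeabilised with 0.25% Triton X-100. Staining was DAPI at 1 μg/mL final for 30 min, read by fluorescence microscopy. Cisplatin 17 μM was the positive control.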

A549 cells [6] = assay: Mitochondrial membrane potential, Rhodamine-123 staining; format: cell-based, human; settings: A549, Rh-123 dye, 1, 3.5 and 5 μM, 48 h, versus untreated cells
Outline: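 A549 cells (3 × 10^4 per well) adhered 24 h at 37 °C and were treated with test compound at 1, 3.5 and 5 μM for 48 h. They were stained with 10 μM rhodamine-123 for 30 min at 37 °C and washed in PBS. Fluorescence microscopy read mitochondrial membrane potential as Rh-123 fluorescence, compared with untreated cells.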

[7] = read-out: Cytotoxic Activity (% Growth Inhibition), A549, 20 μM concentration, MTT, 48 h

SMILES | Cytotoxic Activity (% Growth Inhibition) (A549 (lung carcinoma); A549, 20 μM concentration, MTT, 48 h, 20 µM) [%] | potency relative to andrographolide (times / fold more potent) (A549 (lung carcinoma); A549, ratio of IC50 values) | IC50 (A549 (lung carcinoma)) [µM] | inhibition at 20 µM (A549 (lung carcinoma); [7]) [%] | IC50 (HOP62) [µM] | IC50 [1] [µM] | inhibition at 20 µM [1] [%] | IC50 (HOP92) [µM] | IC50 (MCF-7 (breast carcinoma)) [µM] | inhibition at 20 µM (MCF-7 (breast carcinoma)) [%] | IC50 [2] [µM] | inhibition at 20 µM [2] [%] | selectivity index (SI) wrt HEK cell line ([3]; A549 versus HEK293) | selectivity index (SI) wrt HEK cell line ([3]; HOP62 versus HEK293) | selectivity index (SI) wrt HEK cell line ([3]; HOP92 versus HEK293) | intracellular ROS generation (A549 cells [4]; 1 μM) | intracellular ROS levels (A549 cells [4]; 3.5 and 5 μM) | nuclear morphology / apoptosis (DAPI staining) (A549 cells [5]) | mitochondrial membrane potential (MMP) (A549 cells [6]) | inhibition at 20 µM (A549 (lung carcinoma); read-out: Cytotoxic Activity (% Growth Inhibition)) [%]
COc1ccc(CC(=O)OCC2=CCC3[C@](C)(CO)[C@H](O)CC[C@@]3(C)[C@@H]2/C=C/C2=CCOC2=O)cc1 (stereo partly drawn) [Compound 9s, ((1S,5R,6R,8aR)-6-Hydroxy-5-(hydroxymethyl)-5,8a-dimethyl-1-((E)-2-(2-oxo-2,5-dihydrofuran-3-yl)vinyl)-1,4,4a,5,6,7,8,8a-octahydronaphthalen-2-yl)methyl 2-(4-Methoxyphenyl)acetate] | 82.2 ± 0.78 | ~7 | 3.5 | 82 | 13 | > 20 | 4.1 ± 0.97 | 38.6 | 14.6 | 54 ± 0.74 | > 20 | 27.6 ± 0.89 | 13.9 | 3.7 | 1.26 | increases reactive oxygen species (ROS); also recorded: significantly induced more ROS generation | ROS levels decrease | nuclear morphological changes; also recorded: altered staining pattern, apoptotic bodies, and condensed chromatin; also recorded: induces apoptosis | disturbed mitochondrial membrane potential (MMP); also recorded: significant reduction in MMP; also recorded: disturbs mitochondrial membrane potential | 
C[C@@]12COC(c3ccccc3)O[C@@H]1CC[C@]1(C)C2CC=C(COC(=O)Cc2ccccc2)[C@H]1/C=C/C1=CCOC1=O (stereo partly drawn) [Compound 8o, ((4aR,6aR,7S,10bR)-6a,10b-Dimethyl-7-((E)-2-(2-oxo-2,5-dihydrofuran-3-yl)vinyl)-3-phenyl-4a,5,6,6a,7,10,10a,10b-octahydro-1H-naphtho[2,1-d][1,3]dioxin-8-yl)methyl 2-Phenylacetate] |  |  |  |  |  |  | 24.97 ± 0.16 |  |  | 32.09 ± 0.08 |  | 0 |  |  |  |  |  |  |  | 20.13 ± 0.02
CCCCCCCCCCCC(=O)OCC1=CCC2[C@](C)(CO)[C@H](O)CC[C@@]2(C)[C@@H]1/C=C/C1=CCOC1=O (stereo partly drawn) [Compound 9y, ((1S,5R,6R,8aR)-6-Hydroxy-5-(hydroxymethyl)-5,8a-dimethyl-1-((E)-2-(2-oxo-2,5-dihydrofuran-3-yl)vinyl)-1,4,4a,5,6,7,8,8a-octahydronaphthalen-2-yl)methyl Dodecanoate] |  |  |  | 1.6 ± 0.98 |  |  | 4.6 ± 0.44 |  |  | 38 ± 0.18 |  | 66 ± 0.47 |  |  |  |  |  |  |  | 
CCCCCCCC(=O)OCC1=CCC2[C@]3(C)COC(c4ccccc4)O[C@@H]3CC[C@@]2(C)[C@@H]1/C=C/C1=CCOC1=O (stereo partly drawn) [Compound 8w, ((4aR,6aR,7S,10bR)-6a,10b-Dimethyl-7-((E)-2-(2-oxo-2,5-dihydrofuran-3-yl)vinyl)-3-phenyl-4a,5,6,6a,7,10,10a,10b-octahydro-1H-naphtho[2,1-d][1,3]dioxin-8-yl)methyl Octanoate] |  |  | 8.4 | 70.7 ± 0.73 |  | > 20 | 40.5 ± 0.91 |  | 20 | 51 ± 0.96 | > 20 | 49 ± 0.85 |  |  |  |  |  |  |  | 
